Screening results: PubChem BioAssay, several laboratories
Sampled rows, rich in hits. Any-hit rate of the full collection: about 5.8%.
14-3-3 Bad PPI: disrupts binding of bovine 14-3-3 zeta to phospho-Bad peptide. P63103. TR-FRET 14-3-3zeta/Dy647-pBad peptide displacement, 1 h. inhibition, % at 21.7 µM. 220,000 tested, 0.71% active. AID 781;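 active = inhibition above about 70%, limit read from the data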;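 also: 0% = full 14-3-3 plus peptide FRET controls and 100% = background without 14-3-3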
ROMK primary: modulators of human ROMK potassium channel | 130,000 tested, 2% active | P48048 | B-score at 10 µM | Tet-inducible ROMK, thallium flux fluorescence; actives lie on both sides;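 active = signal ratio slope over the read window, or its plate-corrected B-score, at least 3 SD from the plate mean, either direction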;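 also: B-score of the F/F0 ratio slope over 7 to 12 s after thallium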
Cl transport mod: KCC2 (human) Cl- transport modulation | Q9H2X9 | KCC2 cells, thallium flux FluoZin-2 fluorescence | B-score of Tl+ flux slope (higher = more flux/activation; lower = inhibition) at 10 µM | 190,000 tested, 2.2% active | AID 1456;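 active = thallium flux slope and its plate-corrected score both differing from the plate sample mean at a set confidence after two filtering rounds, in either direction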;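 also: slope of fluorescence scaled to starting intensity during 10 to 20 s after thallium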
Target sequence (Q9H2X9 whole entry, looked up): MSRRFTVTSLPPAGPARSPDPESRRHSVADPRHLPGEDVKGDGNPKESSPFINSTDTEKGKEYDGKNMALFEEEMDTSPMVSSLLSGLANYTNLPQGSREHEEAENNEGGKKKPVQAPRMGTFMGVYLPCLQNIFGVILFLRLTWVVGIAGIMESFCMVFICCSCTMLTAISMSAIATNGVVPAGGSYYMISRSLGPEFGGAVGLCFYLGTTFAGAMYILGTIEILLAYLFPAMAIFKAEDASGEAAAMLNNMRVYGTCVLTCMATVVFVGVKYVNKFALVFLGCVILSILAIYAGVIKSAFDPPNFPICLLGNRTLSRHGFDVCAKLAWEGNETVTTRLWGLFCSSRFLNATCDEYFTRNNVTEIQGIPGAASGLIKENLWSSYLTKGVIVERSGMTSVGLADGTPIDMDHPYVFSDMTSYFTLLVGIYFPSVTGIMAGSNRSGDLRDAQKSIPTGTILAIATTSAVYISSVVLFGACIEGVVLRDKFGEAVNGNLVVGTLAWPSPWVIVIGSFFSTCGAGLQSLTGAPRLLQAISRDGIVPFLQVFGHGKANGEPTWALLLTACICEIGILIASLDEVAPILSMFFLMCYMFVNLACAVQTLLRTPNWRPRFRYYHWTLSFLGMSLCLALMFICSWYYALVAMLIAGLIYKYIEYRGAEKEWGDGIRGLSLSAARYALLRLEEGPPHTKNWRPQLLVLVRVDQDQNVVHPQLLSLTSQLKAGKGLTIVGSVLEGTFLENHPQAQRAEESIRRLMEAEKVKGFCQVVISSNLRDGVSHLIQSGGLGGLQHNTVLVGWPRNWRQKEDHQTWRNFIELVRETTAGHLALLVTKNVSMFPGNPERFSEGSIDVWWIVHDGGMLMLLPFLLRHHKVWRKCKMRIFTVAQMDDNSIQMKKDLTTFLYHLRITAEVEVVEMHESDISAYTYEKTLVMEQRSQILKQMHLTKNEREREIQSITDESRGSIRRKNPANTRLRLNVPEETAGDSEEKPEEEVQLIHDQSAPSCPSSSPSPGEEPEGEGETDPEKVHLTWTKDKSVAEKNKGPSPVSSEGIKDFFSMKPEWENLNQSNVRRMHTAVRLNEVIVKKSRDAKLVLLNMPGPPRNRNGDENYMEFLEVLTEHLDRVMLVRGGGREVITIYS
RBBP9 inh: human RBBP9 hydrolase inhibition. 220,000 tested, 0.2% active. recombinant RBBP9, FP-Rh probe fluorescence polarization. inhibition, % at 7.94 µM;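 active = inhibition above the campaign mean of all tested compounds plus 3 SD, cut at about 14% in these data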;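 also: plate controls were DMSO wells with RBBP9 for no effect and wells lacking RBBP9 protein for full effect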
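System: RBBP9 protein / Quantity: 2.5 µM RBBP9 dispensing solution, before mixing / Also added: Serine-hydrolase probe FP-Rh, 375 nM pre-mixing / Dosing: 7.94 µM single dose, 0.794% DMSO / Timing: enzyme-compound preincubation 30 min, then probe labeling 45 min, 25 °C / Signal: FP readout at 525/598 nm / Controls: DMSO-treated enzyme wells and wells lacking RBBP9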
p47phox inh: blocks human p47phox regulatory protein of NADPH oxidases; P14598; inhibition, % at 24.7 µM; 220,000 tested, 0.53% active; p47phox/p22phox peptide binding, fluorescence polarization, 2 h; AID 1274;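 active = inhibition above about 30%, limit read from the data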;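 also: 0% = p47phox with labelled peptide and 100% = labelled peptide alone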
WT yeast gro inh: growth inhibition of WT yeast, mitochondrial fusion screen. mitochondrial fusion phenotypic screen, WT strain. inhibition, % at 10 µM. 190,000 tested, 2.1% active. AID 1362; in the data active = inhibition above about 58%; tested in S. cerevisiae
Numbers without * were called inactive; . = not tested or not shown; ! = not active in a repeat; [ ] = another dose, or the depositor's remark.

SMILES | 14-3-3 Bad PPI | ROMK primary | Cl transport mod | RBBP9 inh | p47phox inh | WT yeast gro inh
Cc1sc(C(=O)Nc2ccc3ccccc3c2)cc1CC(=O)O | -3 | 0.6 | -0.9 | -16 | 3 | -2
O=c1cc2c(=O)oc3cc(O)c(O)oc3c2c(O)c1O | 89* | . | -0.28 | -1 | -17 | .
O=C(CNC(=S)N(Cc1ccccc1)Cc1ccccc1F)NCCc1ccc(Cl)cc1 | -10 | 0.71 | 0.4 | -21 | -9 | 75*
CCOC(=O)C1=C(c2ccccc2)N(C)C(=O)NC1c1ccc(OC(F)F)c(OC)c1 (centres undefined) | -4 | -4.6* | -0.49 | -2 | -10 | 23
Cc1cc(C)c(Nc2cc(S(=O)(=O)O)c(N)c3c2C(=O)c2ccccc2C3=O)c(C)c1 | 73*[fluorescence artefact?] | . | -2.1 | 7 | 59* | 46
COc1ccc(-c2nnc(SCc3nnc(-c4ccccc4)o3)n2-c2ccccc2)cc1 | 19 | . | -1 | -4 | -20 | 5
O=C(c1cccc(N2C(=O)C3C4C=CC(C4)C3C2=O)c1)N1CCCCCC1 (centres undefined) | 77* | 0.37 | -0.7 | 0 | 3 | -5
Cc1cc(C)nc(N2CCCC(C(=O)NNC(=O)c3ccncc3)C2)n1 (centres undefined) | 4 | . | -0.017 | 7 | -14 | .
COc1ccc2ccccc2c1CNCCCN1CCOCC1 | 9 | -0.77 | -1 | -10 | 6 | 21
NNC(=O)c1cccc(COc2ccc3c(c2)CCC3)c1 | -8 | 0.5 | -1 | -10 | 8 | 81*
CCOc1ccc(-c2nnc(NC(=O)c3ccc(OCC(C)C)c(OC)c3)o2)cc1 | 4 | 0.22 | . | -5 | -17 | 64*
Clc1cc(Cl)cc(C2=NCCC(c3ccccc3)O2)c1 (centres undefined) | 17 | -0.59 | 0.96 | -9 | -10 | 75*
C=CCN(CC=C)CCCOc1ccc(Br)cc1Cl | -6 | -0.16 | 0.58 | 12 | -17 | 25
COc1ccc(-c2nnc(SCc3nnc(-c4ccc(Cl)cc4)o3)n2-c2ccccc2)cc1 | -6 | . | . | -4 | -31 | 64*
COc1ccc(C)cc1N(C(=O)c1ccc(F)cc1)c1nc2ccccc2s1 | 11 | -0.00016 | 0.082 | -7 | -39 | 69*
Cc1cccc(NC(=O)CCC(=O)Nc2nnc(C(F)(F)F)s2)c1 | -11 | . | -0.041 | -13 | -3 | .
Cc1ccccc1C(=O)/C=C1/SCC(=O)N1C | -4 | 0.26 | 0.3 | -5 | -17 | -5
COc1cc(/C=C/C(=O)O)cc(S(=O)(=O)Nc2ccc3c(c2)OCO3)c1OC | -1 | -1.8 | 0.53 | -2 | -4 | -6
O=C(CCn1nnc2ccccc21)Nc1nnc(Cc2ccccc2)s1 | -11 | -0.11 | . | -1 | -7 | 67*
COc1ccc(CNc2nc3ccccc3n2C)c(O)c1 | 1 | . | . | -3 | 0 | .
Oc1ccccc1Nc1ncnc2c1oc1ccccc12 | 73* | . | . | -13 | 2 | -6
Cn1nc(C(F)(F)F)c2cc(C(=O)Nc3ccc(F)cc3F)sc21 | -2 | . | -0.75 | -6 | -4 | -20
CS(=O)(=O)c1[nH]nc(-c2cccc(Cl)c2)c1C#N | 7 | -0.12 | -1.3 | 3 | 1 | .
C=CCc1cccc(/C=N/NC(=O)CCCNc2ccc(C)cc2)c1O | 5 | . | -0.098 | -7 | 94* | 23
COc1ccc(CN(C)C(c2ccccc2)c2nnnn2-c2ccccc2C)c(OC)c1C (centres undefined) | 49 | . | 0.047 | -10 | -7 | 74*
SMILES | 14-3-3 Bad PPI | ROMK primary | Cl transport mod | RBBP9 inh | p47phox inh | WT yeast gro inh
CCCCCC(=O)O[C@]1(C(C)=O)CC[C@H]2[C@@H]3CCC4=CC(=O)CC[C@]4(C)[C@H]3CC[C@@]21C | -5 | . | -1.1 | 5 | 3 | 74*
O=C(Cn1nc(-c2ccccc2)ccc1=O)Nc1ccc(N2CCN(C(=O)c3cccs3)CC2)cc1 | 6 | -0.48 | -0.11 | -8 | -14 | 14
COC(=O)c1sc(=S)n(Cc2ccccc2)c1C | -1 | . | -2.2 | -3 | 3 | .
O=C(c1ccc(Cl)cc1)N1CCC(O)(CSc2ccc(Cl)cc2)CC1 | -7 | . | -0.49 | 0 | -7 | 61*
N#CC(c1ccccc1)(c1ncc(C(F)(F)F)cc1Cl)N1CCOCC1 (centres undefined) | -2 | . | . | -7 | 42* | 13
O=C1Nc2ccccc2/C1=N/N=C/c1ccc(-c2ccc([N+](=O)[O-])cc2)o1 | 95* | 0.27 | 0.62 | 6 | 51* | -7
Cc1cccc(N2CCN(C(=O)c3ccc4ncsc4c3)CC2)c1C | 4 | 3.3* | 0.48 | 2 | -1 | 15
O=C(Nc1nc(-c2cc3ccccc3oc2=O)cs1)c1ccc(Br)o1 | 79*[fluorescence artefact?] | 1.7 | -0.96 | -8 | -13 | 24
CCN(CC)CCn1c(=S)[nH]c2ccccc2c1=O | -12 | . | 0.89 | -2 | -4 | 0
CC1(C)CN(c2ccc(Br)cc2Br)C1=O | -13 | . | 0.88 | -3 | -3 | -1
COc1ccc(C(OC(=O)c2ccco2)C(=O)NC2CCCCC2)cc1 (centres undefined) | -1 | 0.35 | 1.6 | 0 | -3 | 1
O=C(CNCC1CCCO1)Nc1ccccc1N1CCCCCC1 (centres undefined) | 82* | . | -0.45 | 1 | -5 | 7
CCOC(=O)Cn1c(-c2ccccn2)nc2ccccc21 | 1 | . | . | 0 | -11 | 13
C[C@H]1COC2=C1C(=O)C(=O)c1c2ccc2c1CCCC2(C)C | 19 | . | -0.049 | 5 | 2 | 74*
CN(C)CCCn1c(SCC(=O)Nc2nc(-c3cccc(Br)c3)cs2)nc2ccccc2c1=O | -27 | . | . | 0 | 76* | .
O=C(N/N=C/c1ccccn1)c1ccc(Br)cc1 | 5 | . | 4.2* | -3 | 0 | 25
c1cnc(Sc2ccc3nnnn3n2)nc1 | -12 | 0.3 | -0.44 | -1 | -3 | -29
CCOc1ccc(Nc2cc(C)nc(-n3nc(C)cc3C)n2)cc1 | -4 | 2.7* | . | 0 | 0 | 68
NC(=S)N/N=C/c1ncc(C(F)(F)F)cc1Cl | -6 | . | 2.1 | -4 | -4 | .
O=C(COc1ccc(Cl)cc1Cl)N1CCCC1 | -3 | -0.52 | -0.22 | -2 | -13 | 12
Cc1ccc(-c2csc(N3N=C(c4ccccc4)/C(=C\c4ccc(N(C)C)cc4)C3=O)n2)cc1 | -25 | . | -0.14 | -13 | 51* | 7
COc1ccc2c(c1)CC/C(=C\Nc1ccc3c(c1)OCO3)C2=O | -9 | -1.1 | . | 6 | 3 | .
CC(C1CC1)N(Cc1ccccc1)C(=S)Nc1ccccc1 (centres undefined) | -15 | 0.45 | -0.75 | -5 | -8 | 21
CCOc1ccc(OCC)c(S(=O)(=O)NCCOC23CC4CC(CC(C4)C2)C3)c1 | 14 | -0.43 | -0.34 | -14 | 5 | 74*
